# Screening data deposited in PubChem BioAssay by Johns Hopkins Ion Channel Center.
# KCNQ1 block – blocks the human KCNQ1 potassium channel | CHO-K1 KCNQ1, FluxOR thallium flux fluorescence; stronger effect = higher value | B-score at 10 µM | hit rate 1.3% among 310,000 | AID 2642;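 active means compounds whose thallium flux B-score, printed positive for inhibition, exceeds three library SD while starting fluorescence stays within three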;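 further: channel opened by potassium depolarization with thallium stimulus after 20 min compound exposure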
# Target sequence (P51787 whole entry, looked up): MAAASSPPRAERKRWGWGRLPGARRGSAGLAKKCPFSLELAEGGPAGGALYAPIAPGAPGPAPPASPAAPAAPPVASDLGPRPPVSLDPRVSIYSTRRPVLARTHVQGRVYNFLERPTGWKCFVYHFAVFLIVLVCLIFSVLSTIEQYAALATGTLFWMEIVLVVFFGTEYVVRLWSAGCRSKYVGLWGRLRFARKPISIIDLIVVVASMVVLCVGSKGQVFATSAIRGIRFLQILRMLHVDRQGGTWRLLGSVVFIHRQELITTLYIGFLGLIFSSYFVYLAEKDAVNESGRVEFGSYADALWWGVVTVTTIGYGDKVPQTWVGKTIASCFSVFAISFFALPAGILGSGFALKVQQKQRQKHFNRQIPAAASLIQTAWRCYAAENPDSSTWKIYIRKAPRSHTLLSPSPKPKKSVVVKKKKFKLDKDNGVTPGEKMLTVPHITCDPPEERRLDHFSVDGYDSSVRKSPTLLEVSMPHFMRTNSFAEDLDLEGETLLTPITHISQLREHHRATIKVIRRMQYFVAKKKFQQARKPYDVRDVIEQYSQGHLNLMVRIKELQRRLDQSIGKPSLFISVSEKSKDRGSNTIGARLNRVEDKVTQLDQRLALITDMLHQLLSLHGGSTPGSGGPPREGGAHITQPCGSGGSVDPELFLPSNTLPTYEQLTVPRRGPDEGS
# hERG rescue – hERG (human) protection from proarrhythmic block; AID 1511; Q12809; hit rate 0.51% among 310,000; CHO-hERG, FluxOR thallium flux, dofetilide IC70 present; activation (rescue from dofetilide block), less the hit threshold, % at 10 µM;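 active means activation above the mean of controls blocked by dofetilide plus 5 SD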;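 further: thallium influx through hERG after potassium depolarization seen as dye fluorescence rise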
# KCNQ1 act – potentiators or activators of human KCNQ1 potassium channel. P51787. hit rate 0.35% among 310,000. AID 2648. B-score at 10 µM. CHO-K1 KCNQ1, thallium flux FluxOR fluorescence; stronger effect = higher value;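 active means fluorescence ratio B-score, a plate-corrected score, at least three library SD, with initial intensity B-score within 5 SD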
#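 Assay system: CHO-K1 cells stably expressing KCNQ1; Medium: assay buffer with matched DMSO; Also added: K+/Tl+ depolarizing stimulus; Dosing: single dose; Timing: dye 90 min, compound 20 min, room temperature; Measured by: kinetic FluxOR thallium fluorescence, 10-s 1-Hz baseline, 110-s post-stimulus read; Read-out: peak-minus-minimum fluorescence over initial fluorescence, negative-control normalized, B-scored.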
# KCNK3 block – human KCNK3 channel inhibition, primary screen; O14649; CHO-KCNK3 thallium flux, FluxOR fluorescence; stronger effect = lower value; B-score at 10 µM; hit rate 0.84% among 340,000;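 active means B-score under library mean minus 4 SD, starting fluorescence ratio at most library mean plus 5 SD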;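 further: more negative B-score means stronger inhibition of thallium flux through KCNK3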
# Kir21 block – inhibitors of mouse Kir2.1 inward-rectifier potassium channel | AID 1672 | hit rate 0.85% among 310,000 | B-score at 10 µM | HEK293-Kir2.1, FluxOR thallium flux fluorescence; stronger effect = lower value;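 active means fluorescence ratio B-score at or below minus 3 SD of library scores, with starting-brightness B-score within 2 SD, cut at about -4.2 in these data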;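 further: channel flux triggered by added potassium and thallium sulfate stimulus; B-score of peak minus minimum fluorescence over baseline after thallium stimulus; more negative B-score means stronger Kir2.1 block with less thallium influx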
# KCNK9 block – inhibitors of human KCNK9 two-pore domain potassium channel; Q9NPC2; HEK293 KCNK9, FluxOR thallium flux fluorescence; stronger effect = lower value; B-score at 10 µM; hit rate 1.2% among 310,000;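 active means ratio B-score over 3 SD below the library mean, with starting fluorescence within 5 SD of its mean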;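 further: negative B-score means less thallium flux so channel inhibition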
# KCNK9 inh conf – human KCNK9 inhibitor confirmation. shares compounds with KCNK9 block. HEK293 KCNK9 cells, FluxOR thallium flux fluorescence. inhibition, % at 10 µM. hit rate 43% among 4,900. AID 492992;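 active means thallium signal inhibited by more than 5 SD of the compound-free buffer control wells, on both duplicate plates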;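 further: 0% = assay buffer control wells without compound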
# Kir2-1 spec – selectivity of KCNK9 modulators against mouse Kir2.1; shares compounds with KCNK9 block; Kir2.1 cells, FluxOR thallium flux fluorescence; inhibition, % at 10 µM; hit rate 4% among 4,900;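 active means thallium signal drop more than 5 SD beyond the mean of the no-compound control wells, seen in both duplicate plates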;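 further: signal is fluorescence rise after thallium addition divided by baseline fluorescence; plate controls were assay buffer only for no effect and full block by chlorpromazine control for full effect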
# KCNK9 uninduced – second check of KCNK9 modulator effects in non-induced HEK293 cells | FluxOR thallium flux | inhibition, % at 10 µM | hit rate 40% among 4,900 | shares compounds with KCNK9 block;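 active means thallium signal drop beyond 5 SD of the untreated control mean, on both duplicate plates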;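 further: plate controls were buffer only IC0 wells for no effect and SID17386958 at its maximal inhibitory level for full effect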
# Active calls of the source: *; i = inactive; · = no result given. A selection: hits, their analogues and other compounds. The true share with any hit is near 3.7%.
SMILES,KCNQ1 block,hERG rescue,KCNQ1 act,KCNK3 block,Kir21 block,KCNK9 block,KCNK9 inh conf,Kir2-1 spec,KCNK9 uninduced
CCCCCCCCC/C(=N\O)c1ccccn1,7*,-7,i,i,-2.2,-15*,41%*,i,50%*
CC(C)(C)c1nc(SCC(=O)N2CCCC2)c2ccccc2n1,i,-8,i,i,-0.86,i,·,·,·
COc1ccc(C(=O)NC(=S)Nc2ccc(CN3CCOCC3)cc2)cc1Br,i,1,i,i,-0.18,i,i,i,i
CCCCC(OC(=O)c1ccco1)C(=O)NCc1ccc(C)cc1 (stereo not drawn),i,-6,i,i,0.95,i,·,·,·
CCOc1ccc(OCCCC(=O)N(CC)CC(=O)Nc2c(F)cccc2F)cc1,·,·,·,i,·,·,·,·,·
COC(=O)c1nn(-c2ccccc2)c(Cl)c1/C=N/OCc1ccc(Cl)cc1Cl,i,-8,i,i,1.4,i,i,i,i
CN(CCCC1CCCC1)C(=O)c1cc(COc2c(F)cccc2F)on1,i,-8,i,i,-0.73,i,i,i,22%*
COc1ccc(CNC(=O)C[C@H]2C(=O)N(c3ccccc3)C[C@@H]2Cc2ccccc2)cc1,i,-5,i,i,-1.1,-9.9*,60%*,i,i
CCOC(=O)C(CCCCOc1cccc(CC)c1)C(=O)OCC,i,-13,i,i,-2.3,i,·,·,·
COc1ccc(NC(=O)CN2CCN(c3c(C)cc(C)cc3C)CC2)cc1,i,-8,i,i,0.35,i,i,40%*,i
CC(=O)N(CCC(Cc1ccccc1)c1ccc2c(c1)OCO2)Cc1ccccc1F (stereo not drawn),6*,-6,i,i,-0.62,-16*,28%*,i,i
COc1cc(/C=N/NC(=O)c2ccc(F)cc2)ccc1OC(=O)c1ccco1,i,-10,i,i,-1.2,i,·,·,·
CC1CC(=O)N(CC(=O)NCc2ccc(F)cc2)c2ccccc2S1(=O)=O (stereo not drawn),i,-8,i,i,-0.67,i,·,·,·
Cc1ccc(-c2ccc(/C=C3\C(=O)ON=C3c3ccccc3)o2)c([N+](=O)[O-])c1,i,-48,8*,i,-0.45,i,i,i,32%*
COc1cccc(Nc2nc(-c3sc(NC(=O)c4ccco4)nc3C)cs2)c1,i,-26,i,i,-2.9,-11*,50%*,i,i
Cc1ccsc1C(=O)N1CCCC(CCC(=O)N2CCN(c3ccccn3)CC2)C1 (stereo not drawn),i,-1,i,i,-0.91,i,·,·,·
COc1cc(OC)cc(C(=O)N[C@H](C(=O)OCC(=O)Nc2ccc3c(c2)OCO3)C(C)C)c1,·,·,·,i,·,·,·,·,·
Cc1ccc(C(=O)N2CCCC(N3CCN(c4ccccc4F)CC3)C2)s1 (stereo not drawn),i,-9,i,i,-0.35,i,i,i,i
COC(=O)COc1ccc(S(=O)(=O)Nc2ccc3c(c2)OCO3)cc1,i,-13,i,i,0.31,i,·,·,·
COc1cccc(C2C3=C(N=c4s/c(=C\c5ccc(OCC(=O)O)cc5)c(=O)n42)c2ccccc2CC3)c1 (stereo not drawn),i,0,i,·,0.06,i,i,i,i
COc1cc(Cl)ccc1OCc1cc(C(=O)N2C[C@H]3CC[C@H]2C3)no1,i,-11,i,i,-2.2,i,·,·,·
Cc1nc(C(=O)N2CCCC(Nc3ccc(C)c(C)c3)C2)cs1 (stereo not drawn),i,-9,i,i,0.13,i,·,·,·
O=C(Cc1ccc(NS(=O)(=O)c2cccc(C(F)(F)F)c2)cc1)NCCN1CCOCC1,i,-14,i,i,-0.15,i,·,·,·
COc1cnc(SCc2ccc(Cl)cc2Cl)nc1Cl,i,-6,i,i,1.4,i,i,i,30%*
COc1ccc(C(=O)N(Cc2ccccc2)c2cccc(C)c2)cc1,i,-11,i,i,-1.5,i,·,·,·
SMILES,KCNQ1 block,hERG rescue,KCNQ1 act,KCNK3 block,Kir21 block,KCNK9 block,KCNK9 inh conf,Kir2-1 spec,KCNK9 uninduced
Brc1cccc2sc(N3CCN(c4ccccc4)CC3)nc12,i,-12,i,i,0.32,-14*,47%*,i,30%*
CC1CC(=O)Nc2ccccc2N1C(=O)CSc1ccc2ccccc2n1 (stereo not drawn),·,·,·,i,·,·,·,·,·
Cc1cc(C(=O)N/N=C/c2ccc(-c3cccc(Cl)c3)o2)n[nH]1,i,-10,i,i,-1,-14*,34%*,i,32%*
O=C(CCS(=O)(=O)c1ccc(Cl)cc1)NC1CCCC1,·,·,·,i,·,·,·,·,·
C/C(=N\NC(=S)NCc1ccccc1)c1ccc(C(C)(C)C)cc1,i,-10,i,i,0.46,i,i,i,i
CCN(CC)S(=O)(=O)c1cc(NC(=O)CCn2[nH]c(=O)ccc2=O)ccc1C,·,·,·,i,·,·,·,·,·
O=[N+]([O-])c1cccc(OCCN2CCC(Cc3ccccc3)CC2)c1,7*,-16,i,i,-1.2,i,i,i,i
O=C(c1ccc2nc(N3CCOCC3)sc2c1)N1CCC(Cc2ccccc2)CC1,i,-14,i,i,-1.2,i,i,i,i
CC(NC(=S)NC(=O)c1cccs1)c1ccccc1 (stereo not drawn),·,·,·,i,·,·,·,·,·
CN(C)c1ccc(/C=C(\C#N)C(=O)NCc2ccco2)cc1,i,-5,i,·,-0.87,i,·,·,·
COn1c2c(c3c4no[n+]([O-])c4ccc31)CCCC2,i,-4,i,i,-0.25,i,·,·,·
O=C(c1cc(COc2ccc(F)cc2F)on1)N1CC[C@@H]2CCCC[C@H]2C1,i,-13,i,i,-0.09,i,i,i,i
CC1=NN(c2ccc(Cl)cc2)C(=O)C1C(c1cccc(O)c1)c1c(C)[nH]n(-c2ccc(Cl)cc2)c1=O (stereo not drawn),i,-3,i,i,-0.77,i,i,i,i
O=C(CSc1n[nH]c(-c2ccccc2F)n1)Nc1cc(F)ccc1F,·,·,·,i,·,·,·,·,·
